# XiGFP reactiv = X-chromosome reactivation activator. XiGFP mouse fibroblasts, % GFP-positive cells imaging, 3 d; cells co-treated with 5-aza-dC sensitizer; scaled so ellipticine positive control = 100%. activation, % at 7.58 µM. 360,000 tested, 0.055% active;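 active = mean normalized replicate activation at least 10% and every replicate at or above 10%; inconclusive = only one of the two criteria met; inactive = mean below 10% and not all replicates reach 10%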
#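 System: 68-5-11 XiGFP fibroblast line; Timing: 3 days compound exposure; Compound dosing: one concentration, pinned; Benchmarks: positive control ellipticine, 6 µM final; Buffer or medium: DMEM containing 5-aza-dC.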
# Myeloid diff 2 = myeloid differentiation induction | ER-HoxA9 myeloid progenitors, lysozyme-GFP differentiation, flow cytometry | 360,000 tested, 1% active | calls only at 10 µM | AID 624256;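 active = normalized GFP-positive differentiation at or above the plate's own cutoff, the solvent-only control mean plus 3 SD; inconclusive = no clear call, values can overlap the other calls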;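 note: cells exposed to compound for four days before flow analysis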
# ABCB6 inh 2 = inhibitors of human ABC transporter ABCB6; fluorescence ratio to DMSO, % at 10 µM; K562-ABCB6 porphyrin accumulation, flow cytometry, 1 h; active compounds read low; 360,000 tested, 0.19% active; AID 602162; Q9NP58;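 active = fluorescence ratio to DMSO below 75%, the collection mean minus 3 SD; inconclusive = too few cells collected in the well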;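 note: signal is porphyrin accumulated inside mitochondria; lower ratio means ABCB6 inhibition with less porphyrin fluorescence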
# Target sequence (Q9NP58 whole entry, looked up): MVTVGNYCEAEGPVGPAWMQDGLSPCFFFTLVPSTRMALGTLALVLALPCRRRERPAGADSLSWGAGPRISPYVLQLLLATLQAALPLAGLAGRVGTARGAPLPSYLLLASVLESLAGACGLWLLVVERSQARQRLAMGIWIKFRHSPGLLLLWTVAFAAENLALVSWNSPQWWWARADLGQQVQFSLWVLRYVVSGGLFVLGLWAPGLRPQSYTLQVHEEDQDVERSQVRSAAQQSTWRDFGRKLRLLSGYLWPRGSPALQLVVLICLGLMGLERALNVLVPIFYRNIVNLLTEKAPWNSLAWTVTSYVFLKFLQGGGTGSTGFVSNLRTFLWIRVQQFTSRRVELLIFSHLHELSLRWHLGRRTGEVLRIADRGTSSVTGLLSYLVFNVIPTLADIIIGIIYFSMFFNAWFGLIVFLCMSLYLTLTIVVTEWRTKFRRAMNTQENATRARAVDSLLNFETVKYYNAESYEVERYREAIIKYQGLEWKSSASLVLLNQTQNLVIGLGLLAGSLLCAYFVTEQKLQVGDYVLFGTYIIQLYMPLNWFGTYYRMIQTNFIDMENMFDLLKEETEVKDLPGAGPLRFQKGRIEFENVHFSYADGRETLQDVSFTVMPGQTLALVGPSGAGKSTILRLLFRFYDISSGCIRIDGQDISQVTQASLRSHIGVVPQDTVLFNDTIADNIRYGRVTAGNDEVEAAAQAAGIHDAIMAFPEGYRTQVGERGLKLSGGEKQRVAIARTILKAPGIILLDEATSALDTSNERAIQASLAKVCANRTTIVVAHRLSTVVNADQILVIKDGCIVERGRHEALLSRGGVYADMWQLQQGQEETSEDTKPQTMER
# Myeloid diff CP1 = promotes myeloid progenitor differentiation; shares compounds with Myeloid diff 2; ER-HoxA9 myeloid progenitors, GFP/Mac1 double-positive flow; calls only; 2,300 tested, 2% active;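 active = share of green or green-and-red cells above 9 and 9% in run 1 or 4 and 3% in run 2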
# GFP autofluor = compound fluorescence in myeloid differentiation counter-screen; fluorescence response, % (no concentration beside the values); shares compounds with Myeloid diff 2; AID 651707; ER-HoxA9 myeloid progenitors, no estrogen, GFP autofluorescence flow cytometry; vehicle wells 0%, positive control 100%; 2,300 tested, 7.4% active;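 active = over 5% cells positive for green fluorescent reporter, or over 2% positive for both it and APC stain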
# A number is an active result; - = inactive; ? = inconclusive; . = no result shown; + = active, no number. The entries come from a sample that favours hits as a whole.
SMILES,XiGFP reactiv,Myeloid diff 2,ABCB6 inh 2,Myeloid diff CP1,GFP autofluor
CCn1c(-c2sc(-c3ccccc3)nc2C)n[nH]c1=S,-,+,-,-,-
O=C(N/C(=C/c1ccc(Cl)cc1)c1nc2ccccc2[nH]1)c1ccco1,-,-,-,.,.
CC(=O)c1cc2c(cc1NC(=O)CN1CCOCC1)OCO2,.,+,-,-,-
CCCC(=O)N1CC2(CCN(Cc3cccnc3)CC2)c2c([nH]c3cc(OC)ccc23)[C@@H]1CO,-,.,.,.,.
O=S(=O)(c1ccc(=S)[nH]c1)N1CCCC1,-,+,-,-,61.9
COC(=O)c1c(NC(=O)CCCC(=O)O)sc(C)c1C,.,-,-,.,.
COc1ccc2c3c(n(C)c2c1)[C@H](CO)N(C(=O)Cc1ccccc1)CC31CCN(C(C)=O)CC1,-,.,.,.,.
CN1C(=O)c2cc(NC(=O)NC3CCCC3)ccc2OC[C@H]2O[C@@H](CC(=O)O)CC[C@@H]21,-,.,.,.,.
CCCNC(=O)N1CCC2(CC1)CN(C(C)=O)[C@@H](CO)c1[nH]c3cc(OC)ccc3c12,-,.,.,.,.
O=C(CCn1c(=O)sc2ccccc21)NC1=NCCS1,.,-,-,-,-
CCC(=O)N1CC2(C1)CN(Cc1cccc(Cl)c1)[C@@H](CO)c1[nH]c3cc(OC)ccc3c12,-,.,.,.,.
CC(=O)NC[C@H]1[C@@H](c2ccc(-c3ccccc3)cc2)[C@H](CO)N1C(=O)C1CC1,-,.,.,.,.
CSc1cccc(NC(=O)c2sc3nc4n(c(=O)c3c2C)CCC4)c1,-,-,-,.,.
CCN(CC)c1ccc(C=C(c2nnnn2-c2ccccc2)c2nnnn2-c2ccccc2)cc1,-,-,-,.,.
CC(C)(C)n1nnnc1CN1CCN2CCCC2C1 (stereo not given),.,-,-,.,.
COc1ccc(S(=O)(=O)N2CCN(Cc3cccc(OC)c3)CC2)cc1,-,-,-,.,.
CC1=CC(=C(C#N)C#N)c2ccccc2N1C,-,-,-,-,-
CN1c2ccc(-c3cccc(C#N)c3)cc2[C@H]2[C@H](CCN2C(=O)NC2CCCC2)[C@@H]1CO,-,.,.,.,.
O=C(Nc1cccc2ccccc12)c1ccc([N+](=O)[O-])o1,-,.,-,.,.
COc1ccccc1NC(=O)CN1CCN(c2ccccc2F)CC1,.,-,-,.,.
O=C(Cn1c2ccccc2c2nc3n(c(=O)c21)CCS3)Nc1ccccc1C(F)(F)F,-,-,-,.,.
CCN(CC)C(=O)CSc1ncnc2c(-c3cccs3)nsc12,.,-,-,-,-
Cc1nc2c(Br)c3nc(C(F)(F)F)[nH]c3c(Br)c2[nH]1,.,-,-,.,.
COc1cc(NC(=O)N[C@H](C(=O)O)C(C)C)cc(OC)c1,.,+,-,-,-
CCOc1ccc(NC(=O)c2cccc3ccccc23)cc1,-,+,-,-,-
SMILES,XiGFP reactiv,Myeloid diff 2,ABCB6 inh 2,Myeloid diff CP1,GFP autofluor
Cc1ccccc1COC(=O)CCCC1=NS(=O)(=O)c2ccccc2N1,-,-,-,.,.
Cc1ccccc1C(=O)Nc1ccc2c(C#N)c3nc4ccccc4nc3n2c1,-,+,-,-,2.3
COc1ccc(S(=O)(=O)N(C)C[C@@H]2Oc3cc(C#CC4CCCCC4)ccc3S(=O)(=O)N([C@@H](C)CO)C[C@@H]2C)cc1,-,-,-,-,-
Cc1ccccc1S(=O)(=O)N1C[C@@H]2[C@H](c3ccccc31)[C@@H](CO)N2C(=O)CC1CC1,-,.,.,.,.
COc1ccccc1C(=O)Nc1ccc2c(c1)OC[C@H](C)NC[C@H](C)[C@@H](OC)CN(C)C2=O,-,.,.,.,.
CCN1C(=O)/C(=C/C=C2/Sc3ccccc3N2CCO)SC1=S,-,-,-,.,.
S=C(NC1CC1)NC1CCCc2ccccc21 (stereo not given),-,-,-,-,-
O=C(NC[C@H]1[C@H](c2ccccc2)[C@H](CO)N1Cc1ccccn1)C1CCC1,-,.,.,.,.
C[C@@H]1CCCCO[C@@H](CN(C)CC2CCCCC2)[C@@H](C)CN([C@H](C)CO)C(=O)c2cc(NC(=O)Cc3ccccc3)ccc2O1,-,.,.,.,.
O=S(=O)(c1ccc(Cl)c(NC(=S)Nc2ccccc2N2CCOCC2)c1)N1CCOCC1,-,-,-,.,.
Cc1ccc(-n2nc(-c3ccccc3)cc2Nc2ccccc2N)cc1,-,-,-,.,.
O=C(C1CCOCC1)N1C[C@@H]2[C@H](c3ccccc31)[C@H](CO)N2Cc1ccc(Cl)cc1,-,.,.,.,.
COc1ccc(NC(=O)N(C)C[C@@H]2Oc3ccc(NS(=O)(=O)c4ccc(Cl)cc4)cc3C(=O)N([C@@H](C)CO)C[C@H]2C)cc1,-,.,.,.,.
Cc1ccc(S(=O)(=O)Nc2ccc3c(c2)C(=O)N([C@@H](C)CO)C[C@@H](C)[C@@H](CN(C)C(=O)NC2CCCCC2)OCCCC[C@@H](C)O3)cc1,-,.,.,.,.
CCCNC(=O)C[C@@H]1C[C@@H]2c3cc(NC(=O)Nc4ccccc4)ccc3O[C@@H]2[C@H](CO)O1,-,.,.,.,.
Cc1c(C(=O)NNC(=S)Nc2ccc(S(N)(=O)=O)cc2)oc2ccccc12,-,-,-,-,-
CC(/C=N/NC(=O)c1cc(-c2ccc(C)o2)[nH]n1)=C\c1ccccc1,-,-,-,.,.
COc1cccc(CN2[C@H](CO)[C@@H](c3ccccc3)C23CN(Cc2ccccc2)C3)c1,-,.,.,.,.
C[C@@H]1CN([C@@H](C)CO)C(=O)c2cc(NS(=O)(=O)c3cn(C)cn3)ccc2O[C@@H]1CN(C)S(=O)(=O)c1cn(C)cn1,-,.,.,.,.
COC(=O)C[C@@H]1CC[C@@H]2[C@@H](COc3ccc(NC(=O)c4ccccc4)cc3C(=O)N2C)O1,-,.,.,.,.
COc1ccccc1-c1ccc2n(c1=O)C[C@@H]1[C@@H](CO)[C@H](C(=O)NC3CCC3)N(C(=O)C3CCC3)[C@H]21,-,.,.,.,.
COc1ccc(C(=O)/C=C2\Sc3ccccc3N2C)cc1,-,-,-,.,.
Cc1ccc(S(=O)(=O)NC(=O)C2(C)CCN2C(=O)C2(c3ccc(Cl)cc3)CCC2)cc1 (stereo not given),-,-,-,.,.
Cc1cc(/C=N\NC(=O)CC(=O)NC2CCCCC2)c(C)n1-c1cccc(Cl)c1Cl,-,-,-,.,.
COc1cccc(-c2nnc(SCC(=O)N3CCCC3=O)n2-c2ccccc2)c1,.,-,-,.,.
SMILES,XiGFP reactiv,Myeloid diff 2,ABCB6 inh 2,Myeloid diff CP1,GFP autofluor
CCCCCN1CC(=O)N2Cc3[nH]c4ccccc4c3C[C@H]2C1=O,-,-,-,.,.
CCCNC(=O)Nc1ccc2c(c1)OC[C@@H](C)N(C(=O)C1CC1)C[C@H](C)[C@H](OC)CN(C)C2=O,-,.,.,.,.
C/C=C/c1ccc2c(c1)O[C@@H](CN(C)Cc1cncnc1)[C@H](C)CN([C@@H](C)CO)S2(=O)=O,-,.,.,.,.
O=C(c1ccc(F)cc1)N1CC(=O)N2[C@H](C1)[C@@H](c1ccc(-c3ccccc3)cc1)[C@@H]2CO,-,.,.,.,.
Cc1ccc(C(=O)CCC(=O)OCC(=O)Nc2ccccc2SCC#N)cc1,-,+,-,-,89
COC(=O)C1=C(C)NC2=C(C(=O)CC(c3cccs3)C2)C1c1ccsc1 (stereo not given),.,-,-,.,.
CCc1c(C)sc2nc3c(C(=O)N4CCOCC4)cc(C(=O)c4cc(F)ccc4O)cn3c(=O)c12,-,-,-,.,.

# Source: PubChem BioAssay (several laboratories)
